The list is not random: actives were taken first. Their share in the collection is about 1.2%.
CRFBP-R2 block = blocks CRF-induced signaling of the CRF-BP/CRF-R2 complex. 0.59% of 350,000 active. AID 588475. HEK293 CRF-R2/CRF-BP, CRF-induced calcium fluorescence. inhibition, % at 11.8 µM;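 active = inhibition of the ligand-induced calcium signal above about 50% at the single tested concentration, limit read from the data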
DDE Tn6 FP inh = disrupts Tn6 cyclic peptide binding to fibrin D-Dimer-E complex; AID 720509; 0.21% of 370,000 active; P02675; Fibrin DD(E) TRITC-Tn6 fluorescence polarization displacement; inhibition, % at 8.3 µM;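 active = inhibition above a per-campaign cutoff: mean of compounds within control limits plus 3 SD, cut at about 15% in these data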;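 note: 0% = median of all compound wells on the plate and 100% = blocking peptide control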
Target sequence (P02675 whole entry, looked up): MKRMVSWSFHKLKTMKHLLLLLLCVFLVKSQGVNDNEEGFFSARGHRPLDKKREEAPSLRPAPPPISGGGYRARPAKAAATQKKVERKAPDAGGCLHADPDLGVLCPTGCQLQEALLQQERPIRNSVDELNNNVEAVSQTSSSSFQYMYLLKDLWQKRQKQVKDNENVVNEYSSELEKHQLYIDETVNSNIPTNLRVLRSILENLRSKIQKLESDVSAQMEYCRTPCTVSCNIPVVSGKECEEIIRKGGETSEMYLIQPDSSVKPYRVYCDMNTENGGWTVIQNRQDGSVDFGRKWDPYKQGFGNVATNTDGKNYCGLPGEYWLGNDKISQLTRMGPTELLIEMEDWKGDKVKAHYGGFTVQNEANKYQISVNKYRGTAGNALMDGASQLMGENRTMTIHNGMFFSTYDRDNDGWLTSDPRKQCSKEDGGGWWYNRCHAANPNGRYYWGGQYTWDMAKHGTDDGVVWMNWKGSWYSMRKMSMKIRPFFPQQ
DDE Tn7 FP inh = inhibitors of Tn7 peptide binding to human fibrin DD(E); P02675; FP displacement of FITC-Tn7 peptide from fibrin DD(E); 0% = median of compound wells per plate; inhibition, % at 8.3 µM; 0.13% of 370,000 active; AID 720508;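 active = inhibition above the mean of compounds falling within the control limits plus 3 SD of them, cut at about 14% in these data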;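 note: 0% = plate median of compound wells and 100% = 10 µM Aha-Tn7 peptide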
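System: human fibrin DD(E); quantity: Fibrin-DD(E) at 2 µM final; also added: fluorescent Tn7 probe at 0.1 µM; compound dosing: single nominal test concentration of 8.3 µM per compound; schedule: 10 min preincubation, 3 h with tracer, room temperature; detection: fluorescence polarization of the labelled Tn7 tracer; repeats: one replicate per compound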
CRFR2-BP ag = agonists of human CRF-binding protein/CRF-R2 receptor complex | HEK293 CRF-R2/CRF-BP, calcium dye fluorescence (FLIPR); percent of saturating CRF peptide response | activation, % at 13.2 µM | 0.46% of 350,000 active | AID 588473;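 active = activation of at least 50%, plus an integration ratio under a set limit after plate pattern correction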;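 note: plate controls were neutral control wells without compound for no effect and CRF at EC100 for full effect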
DDE Tn6 FP ctr = counter-screen hit for Tn6 peptide-fibrin DD(E) binding disruption; inhibition, % at 8.3 µM; 2% of 680 active; TRITC-Tn6 fluorescence polarization displacement; 0% = median of compound wells, not DMSO; shares compounds with DDE Tn6 FP inh;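 active = inhibition above the mean of test compounds lying between the control limits plus 3 SD of those, cut at about 14% in these data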;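 note: 0% = median of compound wells and 100% = wells with Aha-Tn7 blocking peptide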
Tn6 DDE conf = DD(E)-Tn6 binding inhibition, FP confirmation. inhibition, % at 8.3 µM. AID 720631. shares compounds with DDE Tn6 FP inh. FP displacement of TRITC-Tn6 peptide from DD(E); 0% = per-plate median of test wells. 10% of 680 active;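 active = inhibition above the mean of compounds lying within the control limits plus 3 SD, cut at about 16% in these data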;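 note: 100% = high control wells holding a competing inhibitor peptide at 10 µM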
Numbers without * were called inactive; . = not tested or not shown; + = active, no number; ! = not active in a repeat.

SMILES	CRFBP-R2 block	DDE Tn6 FP inh	DDE Tn7 FP inh	CRFR2-BP ag	DDE Tn6 FP ctr	Tn6 DDE conf
O=C(CSc1nc2cc(Cl)ccc2o1)NC1CC1	-11.4	2.5	0.7	-0.4	.	.
Nc1sccc1C(=O)c1ccccc1	-4.2	15.5*	3.0	3.1	1.4	-0.5
Cc1cc2ccccc2cc1CN1CCCCC1	-15.2	16.3*	5.2	0.0	-3.8	-4.2
CC(=O)N1CCN(C(=O)CCNS(=O)(=O)c2ccc(Br)cc2)CC1	8.6	18.1*	-0.4	-2.1	-0.3	-3.9
CCOC(=O)Cc1cc(-c2ccc(F)cc2)nc2ccc3ccccc3c12	-18.5	16.1*	11.3	12.3	-0.5	-5.8
CN(C(=O)CNC(=O)c1ccccc1OCC(=O)Nc1ccc(I)cc1)c1ccccc1	.	1.5	-1.8	.	.	.
O=C(NCc1ccc(Cl)cc1)C1CCC(CNc2c(N3CCCCC3)c(=O)c2=O)CC1 (stereo not drawn)	-9.5	16.3*	-8.2	-1.5	8.4	3.9
Nn1c(SCC(=O)N2CCOCC2)nnc1-c1cc(-c2ccc(F)cc2)n[nH]1	.	15.9*	6.0	.	-6.1	-12.6
O=C1C2C3C=CC(C3)C2C(=O)N1CCCCN1C(=O)C2C3C=CC(C3)C2C1=O (stereo not drawn)	19.8	-8.7	4.3	0.3	.	.
CCOC(=O)c1sc(N(Cc2ccccc2)C(=O)COC(=O)c2ccc(O)cc2)nc1C	0.9	26.9*	6.4	1.7	8.9	-2.9
O=S(=O)(O)c1cc(Cl)cc(N=Nc2ccc(O)cc2O)c1O	-16.6	23.0*	10.0	1.8	1.9	29.8*
Cc1ccc(C2CCC3(CCC(=O)N3CCO)CC2)cc1 (stereo not drawn)	.	19.9*!	1.3	.	7.1	3.4
CCC(C)(C(=O)NC1CCCCC1)N(C(=O)Cc1cccs1)c1ccccc1 (stereo not drawn)	-33.7	15.5*	-0.4	-3.5	0.8	1.6
CC(C)C1OC2(C)OC(=N)C1(C#N)C(C#N)(C#N)C2c1ccccc1 (stereo not drawn)	-72.4	20.2*	9.3	62.5*	-2.9	2.4
CCOC(=O)Cn1cc(CN2C(C(=O)OC)CN(Cc3ccccc3)CCS2(=O)=O)nn1 (stereo not drawn)	.	9.7	-0.5	.	.	.
CN1C(=O)C2(OCC(C)([N+](=O)[O-])CO2)c2ccccc21 (stereo not drawn)	22.5	6.4	-7.5	-3.6	.	.
CNc1ccc2c3c(cccc13)C(=O)N(C)C2=O	-117.8	47.4*	-6.3	170.2*	53.3*	42.9*
COc1ccccc1-c1ccc(SCc2ccccc2)nn1	12.8	5.0	1.4	-0.4	.	.
C=CCNC(=S)NNC(=O)c1cccn(Cc2ccc(Cl)cc2Cl)c1=O	-61.1	-2.1	-4.8	17.7	.	.
COc1ccc(NC(=O)C(c2cc3c(cc2[N+](=O)[O-])OCO3)N(C)Cc2ccccc2)cc1 (stereo not drawn)	14.7	31.0*	0.6	1.3	2.2	1.2
COCCn1c(C)cc(C2=NNC(=Nc3ccccc3)SC2)c1C	-11.8	16.9*	-1.2	-0.1	5.8	-7.2
O=C(Cn1[nH]c(=O)c2ccccc2c1=O)OCC(=O)c1ccccc1Cl	1.1	15.5*	6.0	-1.0	0.4	-0.5
O=C(CSc1cccc2cccnc12)N/N=C/c1cccc(O)c1	-2.1	1.3	2.2	-0.8	.	.
O=C(OC12CCCN(C1)/C(=C/c1ccc(Cl)cc1)C2)c1ccc(F)cc1 (stereo not drawn)	.	-2.5	-5.5	.	.	.
C=C1CCN(c2ccc(C(=O)NCc3ccc(OC)cc3)cc2[N+](=O)[O-])CC1	23.0	15.3*	-0.6	-3.4	-3.0	-5.6
SMILES	CRFBP-R2 block	DDE Tn6 FP inh	DDE Tn7 FP inh	CRFR2-BP ag	DDE Tn6 FP ctr	Tn6 DDE conf
COC(=O)C1=C(N)Oc2cc(N(C)C)ccc2C1c1ccccc1OC (stereo not drawn)	0.3	36.2*	6.8	1.6	7.3	-8.6
COC(=O)c1ccccc1-c1c2ccc(=N)cc-2oc2cc(N)ccc12	-91.7	+	5.1	175.8*	53.3*	93.2*
CCCC(=Nc1ccccc1)C1=C(O)C(C(=O)OC)C(C)(C)CC1=O (stereo not drawn)	-3.5	3.3	4.0	-1.3	.	.
CCc1nc2ccc(C(=O)N3CCN(c4cccc(C)c4C)CC3)cc2nc1CC	-6.8	3.4	3.8	0.6	.	.
CC(=O)N1CCc2cc(S(=O)(=O)NCCC(=O)NCc3ccccc3)ccc21	.	17.6*	1.0	.	0.7	-0.2
N#CC(C#N)=c1ccc2c(c1)NC1(CCCCC1)N=2	27.9	41.8*	4.5	-7.2	11.4	34.4*
CC(C)CN1C(=O)[C@]2(CC(=O)N(C)C2c2ccccc2)c2cc(-n3cc(C4=CCCCC4)nn3)ccc21 (stereo partly drawn)	.	15.4*	-0.7	.	8.1	6.7
CCn1c(C)c(C2=CCN(S(=O)(=O)c3ccc(C)cc3)CC2)c2ccccc21	-44.3	24.6*	3.4	12.5	4.5	7.9
CCOc1ccc(-c2nnc(N3CCOCC3)c3ccccc23)cc1	-9.1	3.2	0.8	-9.6	.	.
CO/N=C(\CCC(=O)O)c1cccs1	-2.1	16.2*	5.5	-1.5	0.2	-3.8
CCOc1ccccc1NC(=O)NCc1ccccn1	3.6	19.0*	3.2	-0.9	8.0	5.1
Nc1[nH]c(C(=O)c2ccccc2)c(-c2ccc3ccccc3c2)c1C(=O)NCCc1ccc(Cl)cc1	.	-3.9	2.6	.	.	.
CCOc1ccc(CCNC(=O)c2cc3ccsc3n2C)cc1OCC	.	-7.6	-5.4	.	.	.
CCCCCC(=O)Nc1cccc(C2=NOC3(C2)C[C@H](C(N)=O)N(C(=O)CCCCC)C3)c1 (stereo partly drawn)	-7.3	-2.1	-7.6	-0.6	.	.
Fc1ccc2nc(C3CCCCN3Cc3nc(CC4CC4)no3)[nH]c2c1 (stereo not drawn)	1.9	15.9*	1.4	1.0	2.1	-4.6
O=C(NC1CCCCC1)c1sc(=S)n2c1[nH]c(=O)c1ccccc12	15.8	0.6	-6.8	28.6	.	.
CC(C)N1Cc2nnn(Cc3ccccc3)c2-c2cc(N3CCCC3)ccc2S1(=O)=O	.	0.0	-3.2	.	.	.
OC(c1ccc(CN2CCCCC2)cc1)c1ncc(-c2ccccc2F)[nH]1 (stereo not drawn)	.	-0.1	-6.5	.	.	.
CCOC(=O)N1CCN(C(=O)C[C@H]2C(=O)N(CCCOC)C3=CCCC[C@@]32C(=O)OCC)CC1	.	15.3*	-5.6	.	1.2	1.8
COc1cc(C2c3c(-c4ccccc4O)n[nH]c3C(=O)N2Cc2ccco2)cc(OC)c1OC (stereo not drawn)	-12.8	-5.0	-0.3	-4.0	.	.

Source: PubChem BioAssay (several laboratories)
